Data: ChEMBL document CHEMBL1177852, “Design and preparation of aza-analogues of benzo[c]phenanthridine framework with cytotoxic and antiplasmodial activities” (Eur J Med Chem, 2010)

How the values were obtained:
Plasmodium falciparum [1] = test: Antiplasmodial activity against chloroquine-resistant Plasmodium falciparum FcB1/Columbia after 48 hrs; type: functional, organism-based
Method in brief: (§1)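 P. falciparum cultured by Trager–Jensen method with modifications; cultures synchronized by 5% D-sorbitol lysis. Parasites incubated with compound at increasing dilutions for 48 h; growth read out as [3H]hypoxanthine incorporation.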

Plasmodium falciparum [2] = test: Antiplasmodial activity against chloroquine-sensitive Plasmodium falciparum F32 after 48 hrs; type: functional, organism-based; conditions: F32, 48 h; method in brief: as §1
MCF7 = test: Cytotoxicity against human MCF7 cells after 48 hrs by [3H]hypoxanthine incorporation assay; type: functional, cell-based
Method in brief: (§2)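 MCF7 and Vero cells cultured as for P. falciparum, but with 5% fetal calf serum in place of 5% human serum. Drugs added at various concentrations; growth measured by [3H]hypoxanthine incorporation after 48 h incubation.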

Vero = test: Cytotoxicity against african green monkey Vero cells after 48 hrs by [3H]hypoxanthine incorporation assay; type: cell-based; conditions: Chlorocebus sabaeus; method in brief: as §2

| SMILES | IC50 (Plasmodium falciparum [1]) | IC50 (Plasmodium falciparum [2]) | IC50 (MCF7) | IC50 (Vero) |
| --- | --- | --- | --- | --- |
| Cn1c(=O)c2ccccc2c2nc3ccccc3cc21 | 181 µM | 355 µM | 154 µM | 42 µM |
| COc1cccc2c1C(=O)c1c(O)c3c(c(O)c1C2=O)C[C@@](O)(C(=O)CO)C[C@@H]3O[C@H]1C[C@H](N)[C@H](O)[C@H](C)O1 [DOXORUBICIN] | – | – | 0.41 µM | 7.4 µM |
| Cn1c(=O)c2ccccc2c2c3ccccc3ncc21 | 14.8 µM | 32.7 µM | 30.9 µM | 22.3 µM |
| Cn1c(=O)c2ccccc2c2c3cccnc3ccc21 | 80.7 µM | 96.1 µM | 11.5 µM | 1.75 µM |
| Cn1c(=O)c2ccccc2c2ccc3cnccc3c21 | 54.8 µM | 61 µM | 11.9 µM | 2.3 µM |
| Cn1c(=O)c2ccccc2c2ccc3cccnc3c21 | 38.2 µM | 36.3 µM | 16.5 µM | 3.35 µM |
| Cn1c(=O)c2ccccc2c2cc3ncccc3cc21 | 154 µM | 123 µM | 0.6 µM | 2.85 µM |
| Cn1c(=O)c2ccccc2c2ccc3ncccc3c21 | 22.3 µM | 17.6 µM | 12.5 µM | 3.5 µM |
